Converted amounts (≈) assume the structure as drawn. The source made the active and inactive calls. The rule behind the calls is not given here.
What was measured:
ACHN = test: Cytotoxicity against human ACHN cells […] by MTT assay; type: functional, cell-based
COLO 205 [1] = test: Cytotoxicity against human COLO205 cells […] by MTT assay; type: functional, cell-based
HeLa [2] = test: Cytotoxicity against human HeLa cells at 100 ug/ml […] by MTT assay; type: cell-based
BT-549 [3] = test: Cytotoxicity against human BT549 cells at 100 ug/ml […] by MTT assay; type: cell-based
Rattus norvegicus [4] = test: Antiinflammatory activity in albino rat assessed as inhibition of carrageenan-induced paw edema at 100 mg/kg, po administered 1 hr prior to carrageenan-challenge measured after 3 hrs relative to control; type: functional
How it was run: (§1)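 Charles Foster albino rats of either sex (150–200 g, pregnant females excluded), six per group, dosed orally; 1 h later 0.2 mL of 1% carrageenan in 0.9% NaCl injected into right hind paw subplantar tissue. Paw volume read by plethysmometer at injection and 3 h later. Control group received carrageenan only. % inhibition = 1–Dt/Dc×100. Mean ± S.D.; one-way ANOVA with Tukey's test.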

[5] = Antitumor activity against mouse EAC […] Swiss albino mouse assessed as increase in life span at 100 mg/kg, ip relative to vehicle-treated control; type: functional, Ehrlich; settings: route intraperitoneal
How it was run: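 Female Swiss albino mice (6–8 weeks), six per group, inoculated i.p. on day 0 with 1×10⁶ viable EAC cells from donor ascites. Drug suspended in 0.25% CMC, given i.p. at 0.1 ml/10 g on days 10–14. Survival was monitored twice daily for 44 days. ILS(%) = [(MST treated/MST control) − 1]×100, where MST is total days survived divided by the number of animals.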

[6] = Antitumor activity against mouse EAC […] Swiss albino mouse assessed as change in body weight at 100 mg/kg, ip administered on day 10 measured on day 15 (reference value: 22.03 +/- 1.67%); type: functional, Ehrlich; settings: route intraperitoneal
[7] = Antitumor activity against mouse EAC […] Swiss albino mouse assessed as change in body weight at 100 mg/kg, ip administered everyday from day 10 to day 14 measured on day 12 (reference value: 22.03 +/- 1.67%); type: functional, Ehrlich; settings: route intraperitoneal
COLO 205 [8] = test: Inhibition of NF-kappaB in human COLO205 cells assessed as Bax up-regulation at IC50 after 48 hrs by RT-PCR analysis; type: cell-based
How it was run: (§2)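 About 4x10⁶ COLO-205 cells/well treated at IC₅₀ dose for 48 h. Total RNA extracted with TRI Reagent and quantified. Bcl-2 and Bax measured by RT-PCR against GAPDH (40 cycles: 94 °C, 55 °C, 72 °C). Products run on 1.5% agarose gel and quantified by band densitometry.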

COLO 205 [9] = test: Inhibition of NF-kappaB in human COLO205 cells assessed as Bcl-2 down regulation at IC50 after 48 hrs by RT-PCR analysis; type: cell-based; how it was run: as §2
COLO 205 [10] = test: Induction of apoptosis in human COLO205 cells assessed as zeiosis at IC50 after 48 hrs by Hoechst 33258 staining-based inverted microscopic analysis; type: functional, cell-based
How it was run: (§3)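 COLO-205 cells seeded at 10⁵ cells/ml and grown to 70-80% confluency. Treated at IC₅₀ dose for 48 h. Fixed in 4% formaldehyde for 30 min at room temperature, stained with Hoechst 33258 for 15 min, washed three times with PBS. Imaged by inverted fluorescence microscope (excitation 340-380 nm, emission 465 nm) at 400x and scored for nuclear morphology.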

COLO 205 [11] = test: Induction of apoptosis in human COLO205 cells assessed as karyopyknosis at IC50 after 48 hrs by Hoechst 33258 staining-based inverted microscopic analysis; type: functional, cell-based; how it was run: as §3
COLO 205 [12] = test: Induction of apoptosis in human COLO205 cells assessed as nuclear fragmentation at IC50 after 48 hrs by Hoechst 33258 staining-based inverted microscopic analysis; type: functional, cell-based; how it was run: as §3
COLO 205 [13] = test: Induction of apoptosis in human COLO205 cells assessed as late apoptotic cells at IC50 after 48 hrs by acridine orange-ethidium bromide staining assay; type: functional, cell-based
How it was run: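 COLO-205 cells seeded at 10⁵ cells/ml, grown 24 h, then treated at IC₅₀ dose for 48 h. Floating and trypsinized adherent cells pooled, spun at 129 g for 5 min and washed in PBS. Stained with 1:1 acridine orange/ethidium bromide and viewed by fluorescence microscopy at 400x (green viable, orange-red apoptotic).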

HeLa [14] = test: Cytotoxicity against human HeLa cells after 24 hrs by MTT assay; type: functional, cell-based
BT-549 [15] = test: Cytotoxicity against human BT549 cells after 24 hrs by MTT assay; type: functional, cell-based; settings: BT-549, 24 h
Rattus norvegicus [16] = test: Antiinflammatory activity in albino rat assessed as inhibition of carrageenan-induced paw edema at 10 mg/kg, po administered 1 hr prior to carrageenan-challenge measured after 3 hrs relative to control; type: functional; how it was run: as §1

SMILES	Activity (HeLa [2]) [%]	Activity (BT-549 [3]) [%]	inhibition in vivo at 100 mg/kg (Rattus norvegicus [4]) [%]	further results
O=c1[nH]cc(F)c(=O)[nH]1 [FLUOROURACIL]	–	–	–	IC50 (ACHN): 9.87 µg/mL (≈ 75.9 µM); IC50 (COLO 205 [1]): 4.56 µg/mL (≈ 35.1 µM)
Cc1cc(=O)[nH]c2cc(N3C(=O)CSC3c3cccc(O)c3)ccc12 (centres undefined)	71.485	18.522	14.3	–
Cc1cc(=O)[nH]c2cc(N3C(=O)CSC3c3ccc(Cl)cc3)ccc12 (centres undefined)	20.198	46.201	13	–
Cc1cc(=O)[nH]c2cc(N3C(=O)CSC3c3ccccc3O)ccc12 (centres undefined)	43.168	44.328	16.4	–
Cc1cc(=O)[nH]c2cc(N3C(=O)CSC3/C=C/c3ccccc3)ccc12 (centres undefined)	42.057	38.837	20.8	–
COc1ccc(C2SCC(=O)N2c2ccc3c(C)cc(=O)[nH]c3c2)cc1 (centres undefined)	47.326	39.334	21.4	–
Cc1cc(=O)[nH]c2cc(N3C(=O)CSC3c3ccccn3)ccc12 (centres undefined)	20	18.028	7.5	–
Cc1cc(=O)[nH]c2cc(N3C(=O)CSC3c3ccccc3[N+](=O)[O-])ccc12 (centres undefined)	28.316	44.953	24.1	–
Cc1cc(=O)[nH]c2cc(N3C(=O)CSC3c3cccc(Br)c3)ccc12 (centres undefined)	56.633	40.062	22.7	–
Cc1cc(=O)[nH]c2cc(N3C(=O)CSC3c3ccccc3F)ccc12 (centres undefined)	59.6	40.062	20.4	–
Cc1cc(=O)[nH]c2cc(N3C(=O)CSC3c3ccc(F)cc3)ccc12 (centres undefined)	14.231	43.311	19	–
Cc1cc(=O)[nH]c2cc(N3C(=O)CSC3c3ccccc3)ccc12 (centres undefined)	74.85	71.578	17.8	Activity [5]: 60.57%; MST [5]: 29.16 days; Activity [6]: 5.93%; Activity [7]: 10.65%; inhibition (COLO 205 [8]): Active; inhibition (COLO 205 [9]): Active; Activity (COLO 205 [10]): Active; Activity (COLO 205 [11]): Active; Activity (COLO 205 [12]): Active; Activity (COLO 205 [13]): Active; IC50 (ACHN): 78.9 µg/mL (≈ 234 µM); IC50 (COLO 205 [1]): 31.4 µg/mL (≈ 93.3 µM); IC50 (HeLa [14]): 35.1 µg/mL (≈ 104 µM); IC50 (BT-549 [15]): 39.3 µg/mL (≈ 117 µM)
Cc1cc(=O)[nH]c2cc(N3C(=O)CSC3c3ccc(Br)cc3)ccc12 (centres undefined)	65.742	42.663	12.4	–
Cc1cc(=O)[nH]c2cc(N3C(=O)CSC3c3ccco3)ccc12 (centres undefined)	41.188	49.658	5.16	–
COc1ccc2c(c1)c(CC(=O)O)c(C)n2C(=O)c1ccc(Cl)cc1 [INDOMETHACIN]	–	–	–	inhibition in vivo at 10 mg/kg (Rattus norvegicus [16]): 33.2%
Cc1cc(=O)[nH]c2cc(N3C(=O)CSC3c3ccc([N+](=O)[O-])cc3)ccc12 (centres undefined)	54.851	40.478	25.2	–

Reference: ChEMBL document CHEMBL2375332, “Novel quinolone substituted thiazolidin-4-ones as anti-inflammatory, anticancer agents: design, synthesis and biological screening” (Eur J Med Chem, 2013)
